Results: ChEMBL document CHEMBL4689842, “EUbOPEN Chemogenomics Library wave 1” (2021)

Test system: HEK-293T
Test: Multiplex assay against HEK293T;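 for Population Tubulin-Different-Phenotype (%): share of the cells with healthy nuclei that show this phenotype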
Format: toxicity, cell-based
Settings: human
In short: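 Phenotypes for tubulin, mitochondrial mass and membrane permeability are expressed as per cents of healthy-nucleus cells. Cells were stained live at seeding with Hoechst33342, BioTracker Green Microtubule Cytoskeleton Dye, MitoTracker Red and Annexin V Alexa Fluor 680, then imaged after compound addition on a CQ1 microscope at 37°C and 5% CO2. Machine-learning gating in CellPathfinder separated Hoechst high-intensity objects from normal cells, divided normal cells by nuclear state (healthy, pyknosed, fragmented) and divided pyknosed cells into mitotic or apoptotic.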

[1] = 12 h, 1 µM, compound concentration 1 uM, replicate 1
[2] = 12 h, 1 µM, compound concentration 1 uM, replicate 2
[3] = 12 h, 10 µM, compound concentration 10 uM, replicate 1
[4] = 12 h, 10 µM, compound concentration 10 uM, replicate 2
[5] = 24 h, 1 µM, compound concentration 1 uM, replicate 1
[6] = 24 h, 1 µM, compound concentration 1 uM, replicate 2
[7] = 24 h, 10 µM, compound concentration 10 uM, replicate 1
[8] = 24 h, 10 µM, compound concentration 10 uM, replicate 2
[9] = 48 h, 1 µM, compound concentration 1 uM, replicate 1
[10] = 48 h, 1 µM, compound concentration 1 uM, replicate 2
[11] = 48 h, 10 µM, compound concentration 10 uM, replicate 1
[12] = 48 h, 10 µM, compound concentration 10 uM, replicate 2

SMILES: O=c1cc(N2CCOCC2)oc2c(-c3cccc4c3sc3ccccc34)cccc12
- Population Apoptotic (%) [1]: 46%
- Population Fragmented Nuclei (%) [1]: 7%
- Population Hoechst High Intensity Objects (%) [1]: 12%
- Population Membrane Permeable-Phenotype (%) [1]: 3%
- Population Mitochondria Different-Phenotype (%) [1]: 92%
- Population Mitotic Cells (%) [1]: 53%
- Population Normal (%) [1]: 87%
- Population Pyknosed Nuclei (%) [1]: 52%
- Population Tubulin-Different-Phenotype (%) [1]: 58%
- Total Cell Count [1]: 283
- Population Apoptotic (%) [2]: 14%
- Population Fragmented Nuclei (%) [2]: 5%
- Population Healthy Nuclei (%) [2]: 40%
- Population Hoechst High Intensity Objects (%) [2]: 4%
- Population Membrane Permeable-Phenotype (%) [2]: 1%
- Population Mitochondria Different-Phenotype (%) [2]: 20%
- Population Mitotic Cells (%) [2]: 85%
- Population Normal (%) [2]: 95%
- Population Pyknosed Nuclei (%) [2]: 53%
- Population Tubulin-Different-Phenotype (%) [2]: 19%
- Total Cell Count [2]: 224
- Population Apoptotic (%) [3]: 61%
- Population Fragmented Nuclei (%) [3]: 16%
- Population Healthy Nuclei (%) [3]: 14%
- Population Hoechst High Intensity Objects (%) [3]: 14%
- Population Membrane Permeable-Phenotype (%) [3]: 8%
- Population Mitochondria Different-Phenotype (%) [3]: 100%
- Population Mitotic Cells (%) [3]: 38%
- Population Normal (%) [3]: 85%
- Population Pyknosed Nuclei (%) [3]: 68%
- Population Tubulin-Different-Phenotype (%) [3]: 91%
- Total Cell Count [3]: 192
- Population Apoptotic (%) [4]: 49%
- Population Fragmented Nuclei (%) [4]: 8%
- Population Healthy Nuclei (%) [4]: 7%
- Population Hoechst High Intensity Objects (%) [4]: 6%
- Population Mitochondria Different-Phenotype (%) [4]: 91%
- Population Mitotic Cells (%) [4]: 50%
- Population Normal (%) [4]: 93%
- Population Pyknosed Nuclei (%) [4]: 83%
- Population Tubulin-Different-Phenotype (%) [4]: 83%
- Total Cell Count [4]: 172
- Population Apoptotic (%) [5]: 53%
- Population Fragmented Nuclei (%) [5]: 9%
- Population Healthy Nuclei (%) [5]: 44%
- Population Hoechst High Intensity Objects (%) [5]: 12%
- Population Membrane Permeable-Phenotype (%) [5]: 2%
- Population Mitochondria Different-Phenotype (%) [5]: 77%
- Population Mitotic Cells (%) [5]: 46%
- Population Normal (%) [5]: 87%
- Population Pyknosed Nuclei (%) [5]: 46%
- Population Tubulin-Different-Phenotype (%) [5]: 40%
- Total Cell Count [5]: 310
- Population Apoptotic (%) [6]: 16%
- Population Fragmented Nuclei (%) [6]: 3%
- Population Healthy Nuclei (%) [6]: 60%
- Population Hoechst High Intensity Objects (%) [6]: 4%
- Population Membrane Permeable-Phenotype (%) [6]: 3%
- Population Mitochondria Different-Phenotype (%) [6]: 22%
- Population Mitotic Cells (%) [6]: 83%
- Population Normal (%) [6]: 95%
- Population Pyknosed Nuclei (%) [6]: 36%
- Population Tubulin-Different-Phenotype (%) [6]: 38%
- Total Cell Count [6]: 272
- Population Apoptotic (%) [7]: 61%
- Population Fragmented Nuclei (%) [7]: 15%
- Population Healthy Nuclei (%) [7]: 12%
- Population Hoechst High Intensity Objects (%) [7]: 16%
- Population Membrane Permeable-Phenotype (%) [7]: 0%
- Population Mitochondria Different-Phenotype (%) [7]: 100%
- Population Mitotic Cells (%) [7]: 38%
- Population Normal (%) [7]: 83%
- Population Pyknosed Nuclei (%) [7]: 71%
- Population Tubulin-Different-Phenotype (%) [7]: 100%
- Total Cell Count [7]: 206
- Population Apoptotic (%) [8]: 60%
- Population Fragmented Nuclei (%) [8]: 7%
- Population Healthy Nuclei (%) [8]: 22%
- Population Hoechst High Intensity Objects (%) [8]: 2%
- Population Mitotic Cells (%) [8]: 39%
- Population Normal (%) [8]: 97%
- Population Pyknosed Nuclei (%) [8]: 69%
- Total Cell Count [8]: 186
- Population Apoptotic (%) [9]: 30%
- Population Fragmented Nuclei (%) [9]: 17%
- Population Healthy Nuclei (%) [9]: 42%
- Population Hoechst High Intensity Objects (%) [9]: 9%
- Population Membrane Permeable-Phenotype (%) [9]: 2%
- Population Mitochondria Different-Phenotype (%) [9]: 44%
- Population Mitotic Cells (%) [9]: 70%
- Population Normal (%) [9]: 90%
- Population Pyknosed Nuclei (%) [9]: 40%
- Population Tubulin-Different-Phenotype (%) [9]: 45%
- Total Cell Count [9]: 384
- Population Apoptotic (%) [10]: 14%
- Population Fragmented Nuclei (%) [10]: 7%
- Population Healthy Nuclei (%) [10]: 77%
- Population Hoechst High Intensity Objects (%) [10]: 3%
- Population Membrane Permeable-Phenotype (%) [10]: 3%
- Population Mitochondria Different-Phenotype (%) [10]: 6%
- Population Mitotic Cells (%) [10]: 85%
- Population Normal (%) [10]: 96%
- Population Pyknosed Nuclei (%) [10]: 15%
- Population Tubulin-Different-Phenotype (%) [10]: 26%
- Total Cell Count [10]: 477
- Population Apoptotic (%) [11]: 68%
- Population Fragmented Nuclei (%) [11]: 24%
- Population Healthy Nuclei (%) [11]: 20%
- Population Hoechst High Intensity Objects (%) [11]: 17%
- Population Membrane Permeable-Phenotype (%) [11]: 0%
- Population Mitochondria Different-Phenotype (%) [11]: 100%
- Population Mitotic Cells (%) [11]: 31%
- Population Normal (%) [11]: 82%
- Population Pyknosed Nuclei (%) [11]: 55%
- Population Tubulin-Different-Phenotype (%) [11]: 93%
- Total Cell Count [11]: 186
- Population Apoptotic (%) [12]: 61%
- Population Fragmented Nuclei (%) [12]: 8%
- Population Healthy Nuclei (%) [12]: 29%
- Population Hoechst High Intensity Objects (%) [12]: 8%
- Population Mitochondria Different-Phenotype (%) [12]: 94%
- Population Mitotic Cells (%) [12]: 38%
- Population Normal (%) [12]: 91%
- Population Pyknosed Nuclei (%) [12]: 62%
- Population Tubulin-Different-Phenotype (%) [12]: 96%
- Total Cell Count [12]: 185
